Hits are enriched below; roughly 2.2% of the tested compounds scored in any of these assays.
ARFGAP1 inhibitor – rat ARFGAP1 inhibition | Q62848 | Arfgap1-stimulated ARF1 GTP hydrolysis, GDP FP detection | inhibition, % at 16.5 µM | actives 0.26% (n = 360,000) | AID 651572;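 active = inhibition above a per-plate limit, mean inhibition of low control wells plus 3 SD, cut at about 25% in these data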;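 also: 0% = DMSO wells with enzyme and 100% = wells lacking Arfgap1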
Target sequence (Q62848 1-136 limits assumed): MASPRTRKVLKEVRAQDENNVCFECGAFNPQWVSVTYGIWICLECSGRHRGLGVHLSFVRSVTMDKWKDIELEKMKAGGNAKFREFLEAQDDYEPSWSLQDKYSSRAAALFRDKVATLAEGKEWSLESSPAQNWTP
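Material: truncated rat Arfgap1 GAP domain; Incubation: compound-enzyme preincubation 20 min, reaction 120 min, detection 60 min, 25 °C; Read-out: percent inhibition of Arfgap1-stimulated GTP hydrolysis; Technique: FP, GDP Alexa 633 tracer displaced from anti-GDP antibody, 620/688 nm; Controls: No-Arfgap1 wells (100%) versus DMSO full-reaction wells (0%); Replication: single well per compound.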
ASAP1 GAP inh – blocks human ASAP1-stimulated Arf1 GTP hydrolysis | GDP FP detection | Q9ULH1 | inhibition, % at 16.5 µM | actives 0.19% (n = 360,000); in the data active = inhibition above about 25%;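 also: 0% = vehicle with enzyme and substrate and 100% = no enzyme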
Target sequence (Q9ULH1 325-724 limits assumed): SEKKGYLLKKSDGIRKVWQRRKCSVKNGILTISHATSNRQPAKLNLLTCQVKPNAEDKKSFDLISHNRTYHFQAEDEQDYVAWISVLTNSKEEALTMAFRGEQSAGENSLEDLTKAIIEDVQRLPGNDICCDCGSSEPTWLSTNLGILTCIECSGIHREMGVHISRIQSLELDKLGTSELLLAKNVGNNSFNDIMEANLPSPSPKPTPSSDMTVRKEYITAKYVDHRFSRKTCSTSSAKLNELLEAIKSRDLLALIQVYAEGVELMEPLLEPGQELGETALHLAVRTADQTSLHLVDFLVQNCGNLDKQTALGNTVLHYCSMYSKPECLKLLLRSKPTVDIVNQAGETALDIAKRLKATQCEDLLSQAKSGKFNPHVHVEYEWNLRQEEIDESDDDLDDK
rCAG binder – r(CAG) repeat RNA binding | TO-PRO-1 dye displacement fluorescence | inhibition, % at 3 µM | actives 1.3% (n = 370,000);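 active = inhibition above the plate cutoff, the mean of all test compounds on that plate plus 3 SD, cut at about 35% in these data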;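 also: 0% = DMSO alone and 100% = 100 µM mitoxantrone as full dye displacement; higher means more dye released from RNA so lower well fluorescence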
NadD inh – inhibitors of Staphylococcus aureus NadD; AID 602399; inhibition, % at 20 µM; actives 0.78% (n = 360,000); purified NadD enzyme, colorimetric absorbance read-out; in the data active = inhibition above about 26%
NadD conf – NadD (S. aureus) inhibition, single concentration confirmation. shares compounds with NadD inh. purified S. aureus NadD, colorimetric enzyme assay. inhibition, % at 20 µM. actives 13% (n = 2,000). AID 624309; in the data active = inhibition mostly above about 42%, no sharp cut-off; inactive = mostly below about 42%
* marks the source's active call; other numbers are inactive results; x = no result given.

SMILES	ARFGAP1 inhibitor	ASAP1 GAP inh	rCAG binder	NadD inh	NadD conf
O=c1cc(CN2CCN(c3cccc(Cl)c3)CC2)c2cc(O)c(-c3ccccc3)cc2o1	-5	-1	4	39*	4
CCOC(=O)c1cnc(-n2nc(C)cc2C)nc1NNc1nc(C)cc(C)n1	6	-16	-2	-1	x
O=C(NCc1ccco1)c1cccc2c1C(=O)c1ccc(N3CCC(Cc4ccccc4)CC3)cc1S2(=O)=O	x	x	x	39*	5
Cc1ccc(/C=c2\sc3nc(-c4ccco4)nn3c2=O)o1	x	x	x	26	x
O=C(CSc1nnc(-c2ccc3c(c2)OCO3)o1)Nc1ncc(C(F)(F)F)cc1Cl	-1	-4	3	34*	5
Oc1ccc(C[C@H]2CN([C@@H](Cc3ccccc3)CN3CCCC3CN3C(=S)NC[C@@H]3Cc3ccccc3)C(=S)N2CC2CCCCC2)cc1 (some centres undefined)	12	16	16	43*	4
CCc1nc2c(OCC(=O)c3ccc(Cl)cc3Cl)cccn2c1N(C)C(=O)COc1ccccc1	1	-4	6	16	x
O=C(NCCc1c[nH]c2ccccc12)OCc1cn(Cc2cccc(F)c2)nn1	x	x	3	x	x
Cc1ccc(-c2nnc(SCC(=O)N/N=C/c3c(C)nn(-c4ccccc4)c3C)n2-c2ccc(C)cc2)cc1	-3	2	5	30*	15
O=C(O)Cn1c(O)c(C2=c3ccccc3=NC2=O)sc1=O	-4	14	12	2	x
Cc1cc(C)cc(-n2c3nc4ccccc4nc3c3c(=O)n(Cc4ccco4)cnc32)c1	6	1	24	33*	9
O=C(NCc1cccs1)c1csc([C@@H]2O[C@H](CO)[C@H](O)[C@H](O)[C@H]2O)n1	6	-3	2	3	x
O=c1c2ccccc2c(/C=N/c2nnc(Cc3ccccc3)s2)c(O)n1-c1ccc(Cl)cn1	4	-2	12	48*	-3
Cc1ccccc1/C=N/n1c(-c2cc(-c3ccccc3)n[nH]2)n[nH]c1=S	8	5	31	53*	22
CCc1cccc2cc3c(N)c(C(=O)Nc4ccc(S(=O)(=O)N5CCCC5)cc4)sc3nc12	8	16	9	44*	16
C/C=C\C=C/C(=O)Nc1cccc(C2=NOC3(C2)C[C@H](C(N)=O)N(C(=O)CC)C3)c1 (some centres undefined)	13	-11	15	-8	x
Nc1nnc(CC(=O)N/N=C/c2cc([N+](=O)[O-])cc(Br)c2O)s1	-14	4	59*	13	x
NC(=O)[C@@H]1CC2(CC(c3cccc(NC(=O)COc4ccc(Cl)cc4)c3)=NO2)CN1C(=O)COc1ccc(Cl)cc1 (some centres undefined)	6	-6	7	48*	24
O=C(C(=O)N1CCN(C(=O)c2ccco2)CC1)c1ccccc1	7	10	0	x	x
O=C(Nc1ccc(F)cc1)N[C@H]1CC[C@H](CCNS(=O)(=O)c2cccc(Cl)c2)O[C@@H]1CO	-3	-12	4	x	x
COc1cccc2c1[C@H](/C=C/c1ccccc1)[C@@H]([C@H](O)CO)OC2	x	x	2	x	x
COc1ccc(C2C(C#N)=C(N)OC3=C2C(=O)CC(C)C3)c(OC)c1OC (centres undefined)	-5	11	-1	7	x
Oc1ccc(C[C@H]2CNC(=S)N2CC2CCCN2C[C@H](Cc2ccc(O)cc2)N2C[C@H](Cc3ccc(O)cc3)N(CC3CCCCC3)C2=S)cc1 (some centres undefined)	10	-4	15	48*	47
Nc1[nH]c(C(=O)c2ccccc2)c(-c2ccccc2Br)c1C(=O)NCCc1c[nH]c2ccccc12	12	4	11	43*	28
CCOC(=O)Cn1cc(CN2C(C(=O)OC)CN(Cc3ccc(Cl)cc3)CCS2(=O)=O)nn1 (centres undefined)	x	x	0	x	x
SMILES	ARFGAP1 inhibitor	ASAP1 GAP inh	rCAG binder	NadD inh	NadD conf
FC(F)(F)c1cc(Cl)c2nc(-c3ccco3)c(Cc3ccccc3C(F)(F)F)n2c1	1	-2	58*	43*	11
Cc1ccccc1Oc1ccc(NC(=O)C2CC=CCC2C(=O)O)cc1 (centres undefined)	3	18	3	-2	x
O=C(Nc1ccc(N2CCCC2)cc1)C(c1ccccc1)c1ccccc1	6	7	11	37*	-7
COC(=O)C1=C(C)N(Cc2ccc(C(F)(F)F)cc2)C(=NCc2ccc(C(F)(F)F)cc2)NC1c1cccc(C(F)(F)F)c1 (centres undefined)	15	18	3	x	x
COCCNC(=O)C1CCCN(C(=O)c2cc(-c3cccs3)oc2C)CC1 (centres undefined)	1	5	2	-1	x
COC(=O)c1cccc(Cn2c(Cl)c(/C=N/Nc3ccccc3C)sc2=O)c1	-7	-6	13	4	x
COc1ccc(NS(=O)(=O)c2cc(NC(=O)/C=C/c3cc(OC)ccc3OC)ccc2N2CCCCC2)cc1	15	-5	3	39*	13
CCC(=O)N(Cc1ccc2c(c1)OCO2)Cc1cc2cc(OC)ccc2[nH]c1=O	7	2	-1	33*	12
Cn1c(C(=O)Nc2ccc3c(c2)OCCO3)cc2sccc21	2	6	2	-7	x
CC(C)c1ccc(NC(=O)Nc2cc3sccc3n2C)cc1	16	7	19	42*	27
COc1ccc(Cc2c(-c3ccco3)nc3ccc(Cl)cn23)c(C)c1	10	-3	22	42*	8
Cc1ccc(NC(=O)CSc2nc3ccc(Nc4nc(N5CCOCC5)nc(N5CCOCC5)n4)cc3s2)cc1	-4	14	2	30*	3
Cc1c(C(=O)N2CC3(CC(c4cccc(NC(=O)CC(c5ccccc5)c5ccccc5)c4)=NO3)C[C@@H]2C(N)=O)cc([N+](=O)[O-])cc1[N+](=O)[O-] (some centres undefined)	10	7	27	30*	48*
COc1ccccc1/C=C/C(=O)NC(=S)Nc1ccc(S(=O)(=O)N(C)c2ccccc2)cc1	-1	3	6	34*	6
Cc1ccc(CNC(=O)c2ccc3c(=O)n(CC4CCCO4)c(=S)[nH]c3c2)cc1 (centres undefined)	-6	6	0	-1	x
O=C(C[C@H]1C[C@H](C(=O)N2CCOCC2)[C@@]2(CCC3CCCC3)c3[nH]c4cc(-c5ccco5)ccc4c3CCN2C1=O)NCCC1=CCCCC1	x	x	x	29*	13
O=C(NC1CCCC1)c1ccc(COc2ccccc2)o1	x	x	3	x	x
COc1cc2c3c(c1OC)C1(C=CC(=NO)C=C1)CC3N(C(C)=O)CC2 (centres undefined)	-2	-3	-3	-7	x
O=C(O)c1ccc2c(c1)C1C=CCC1C(c1ccncc1)N2 (centres undefined)	-5	6	-1	1	x
Cc1csc(N2CCCC2c2nc3cc(Cl)c(N4CCCCC4)cc3n2CCCO)n1 (centres undefined)	9	14	-5	3	x
COC(=O)C1CN(Cc2cn(Cc3ccc(OC)cc3)nn2)CCS(=O)(=O)N1Cc1ccccc1 (centres undefined)	x	x	3	x	x
CC(C)c1[nH]nc2c1C(c1ccccc1)N(Cc1ccccc1)C2=O (centres undefined)	-9	-2	-1	x	x
